Reference: ChEMBL document CHEMBL1649142, “Relationship between susceptibility to daptomycin in vitro and activity in vivo in a rabbit model of aortic valve endocarditis” (Antimicrob Agents Chemother, 2009)
≈ marks a conversion by molar mass, not a printed value.

How the values were obtained:
Staphylococcus aureus [1] = test: Antimicrobial activity against Staphylococcus aureus A0.5 infected in New Zealand rabbit aortic valve endocarditis model assessed as bacterial count in spleen at 18 mg/kg/day, iv for 4 days (reference value: 6.1+/-0.2 log10 CFU/g); assay type: functional
Staphylococcus aureus [2] = test: Antimicrobial activity against Staphylococcus aureus B2.0 infected in New Zealand rabbit aortic valve endocarditis model assessed as bacterial count in kidney at 12 mg/kg/day, iv for 4 days (reference value: 5.1+/-0.6 log10 CFU/g); assay type: functional
[3] = AUC in human at 6 mg/kg, iv by HPLC; assay type: ADME, organism-based; design: dose 6 mg/kg, route intravenous; details: plasma
Staphylococcus aureus [4] = test: Antimicrobial activity against Staphylococcus aureus A0.5/B2.0 infected in New Zealand rabbit dual-infection aortic valve endocarditis model assessed as bacterial count of strain A0.5 in spleen at 12 mg/kg/day, iv for 4 days (reference value: 333 log10 CFU); assay type: functional
Staphylococcus aureus [5] = test: Antimicrobial activity against Staphylococcus aureus A0.5/B2.0 infected in New Zealand rabbit dual-infection aortic valve endocarditis model assessed as bacterial count in spleen at 12 mg/kg/day, iv for 4 days (reference value: 6.0+/-0.3 log10 CFU/g); assay type: functional
[6] = Cmax in New Zealand rabbit at 18 mg/kg/day, iv […] measured after 15 mins […] by HPLC; assay type: ADME, organism-based, Oryctolagus cuniculus; design: dose 18 mg/kg/day, route intravenous; details: in vivo
In short: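 A single IV bolus (1 to 2 min, marginal ear vein) was given to healthy New Zealand White rabbits, three per group. Plasma was drawn from 0.25 to 6 h and assayed by validated HPLC. The reported value is the mean plasma concentration 15 min after the end of infusion, not a multi-day steady-state peak.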

[7] = AUC in New Zealand rabbit at 18 mg/kg/day, iv for 4 days by HPLC; assay type: ADME, organism-based, Oryctolagus cuniculus; design: route intravenous; details: plasma
Staphylococcus aureus [8] = test: Antimicrobial activity against Staphylococcus aureus A0.5/B2.0 infected in New Zealand rabbit dual-infection aortic valve endocarditis model assessed as bacterial count of strain A0.5 in endocardial vegetation at 12 mg/kg/day, iv for 4 days (reference value: 280 log10 CFU); assay type: functional, Aorta
Staphylococcus aureus [9] = test: Antimicrobial activity against Staphylococcus aureus A0.5/B2.0 infected in New Zealand rabbit dual-infection aortic valve endocarditis model assessed as bacterial count of strain B2.0 in endocardial vegetation at 12 mg/kg/day, iv for 4 days (reference value: 320 log10 CFU); assay type: functional, Aorta
[10] = AUC in human at 10 mg/kg, iv by HPLC; assay type: ADME, organism-based; design: dose 10 mg/kg, route intravenous; details: plasma
Staphylococcus aureus [11] = test: Antimicrobial activity against Staphylococcus aureus B2.0 infected in New Zealand rabbit aortic valve endocarditis model assessed as bacterial count in endocardial vegetation at 18 mg/kg/day, iv for 4 days (reference value: 7.3+/-1.0 log10 CFU/g); assay type: functional, Aorta
Staphylococcus aureus [12] = test: Antimicrobial activity against rifampin-susceptible Staphylococcus aureus A by Etest
Staphylococcus aureus [13] = test: Antimicrobial activity against Staphylococcus aureus A0.5 infected in New Zealand rabbit aortic valve endocarditis model assessed as bacterial count in endocardial vegetation at 18 mg/kg/day, iv for 4 days (reference value: 6.9+/-0.7 log10 CFU/g); assay type: functional
Staphylococcus aureus [14] = test: Antimicrobial activity against Staphylococcus aureus A0.5/B2.0 infected in New Zealand rabbit dual-infection aortic valve endocarditis model assessed as bacterial count in kidney at 12 mg/kg/day, iv for 4 days (reference value: 6.3+/-1.0 log10 CFU/g); assay type: functional
Staphylococcus aureus [15] = test: Antimicrobial activity against Staphylococcus aureus A0.5/B2.0 infected in New Zealand rabbit dual-infection aortic valve endocarditis model assessed as bacterial count in endocardial vegetation at 12 mg/kg/day, iv for 4 days (reference value: 7.8+/-0.4 log10 CFU/g); assay type: functional, Aorta
Staphylococcus aureus [16] = test: Antimicrobial activity against Staphylococcus aureus A0.5 infected in New Zealand rabbit aortic valve endocarditis model assessed as bacterial count in endocardial vegetation at 12 mg/kg/day, iv for 4 days (reference value: 6.9+/-0.7 log10 CFU/g); assay type: functional
Staphylococcus aureus [17] = test: Antimicrobial activity against Staphylococcus aureus B2.0 infected in New Zealand rabbit aortic valve endocarditis model assessed as bacterial count in spleen at 12 mg/kg/day, iv for 4 days (reference value: 5.4+/-0.2 log10 CFU/g); assay type: functional
Staphylococcus aureus [18] = test: Antimicrobial activity against rifampin-susceptible Staphylococcus aureus A by broth dilution method
Staphylococcus aureus [19] = test: Antimicrobial activity against Staphylococcus aureus B2.0 infected in New Zealand rabbit aortic valve endocarditis model assessed as bacterial count in spleen at 18 mg/kg/day, iv for 4 days (reference value: 5.4+/-0.2 log10 CFU/g); assay type: functional
Staphylococcus aureus [20] = test: Antimicrobial activity against Staphylococcus aureus A0.5 infected in New Zealand rabbit aortic valve endocarditis model assessed as bacterial count in spleen at 12 mg/kg/day, iv for 4 days (reference value: 6.1+/-0.2 log10 CFU/g); assay type: functional
Staphylococcus aureus [21] = test: Antimicrobial activity against Staphylococcus aureus B2.0 infected in New Zealand rabbit aortic valve endocarditis model assessed as bacterial count in endocardial vegetation at 12 mg/kg/day, iv for 4 days (reference value: 7.3+/-1.0 log10 CFU/g); assay type: functional, Aorta
Staphylococcus aureus [22] = test: Antimicrobial activity against Staphylococcus aureus A0.5 infected in New Zealand rabbit aortic valve endocarditis model assessed as bacterial count in spleen at 12 mg/kg/day, iv for 4 days (reference value: 5.7+/-0.7 log10 CFU/g); assay type: functional
[23] = Half life in New Zealand rabbit at 12 mg/kg/day, iv […] by HPLC; assay type: ADME, organism-based, Oryctolagus cuniculus; design: route intravenous; details: in vivo
In short: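 Uninfected New Zealand White rabbits (n = 3 per group) were dosed once by IV bolus. Plasma was collected at 0.25, 0.5, 1, 2, 4 and 6 h and measured by validated HPLC. Half-life was obtained by noncompartmental analysis, with kel taken from the slope of the terminal log concentration-time curve.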

Staphylococcus aureus [24] = test: Antimicrobial activity against rifampin-resistant Staphylococcus aureus B; assay type: functional
[25] = AUC in New Zealand rabbit at 12 mg/kg/day, iv for 4 days by HPLC; assay type: ADME, organism-based, Oryctolagus cuniculus; design: route intravenous; details: plasma
Staphylococcus aureus [26] = test: Antimicrobial activity against Staphylococcus aureus A0.5 infected in New Zealand rabbit aortic valve endocarditis model assessed as bacterial count in spleen at 18 mg/kg/day, iv for 4 days (reference value: 5.7+/-0.7 log10 CFU/g); assay type: functional
Staphylococcus aureus [27] = test: Antimicrobial activity against Staphylococcus aureus A0.5/B2.0 infected in New Zealand rabbit dual-infection aortic valve endocarditis model assessed as bacterial count of strain B2.0 in spleen at 12 mg/kg/day, iv for 4 days (reference value: 627 log10 CFU); assay type: functional
Staphylococcus aureus [28] = test: Antimicrobial activity against Staphylococcus aureus B2.0 infected in New Zealand rabbit aortic valve endocarditis model assessed as bacterial count in kidney at 18 mg/kg/day, iv for 4 days (reference value: 5.1+/-0.6 log10 CFU/g); assay type: functional

SMILES: CCCCCCCCCC(=O)N[C@@H](Cc1c[nH]c2ccccc12)C(=O)N[C@H](CC(N)=O)C(=O)N[C@@H](CC(=O)O)C(=O)N[C@@H]1C(=O)NCC(=O)N[C@@H](CCCN)C(=O)N[C@@H](CC(=O)O)C(=O)N[C@H](C)C(=O)N[C@@H](CC(=O)O)C(=O)NCC(=O)N[C@H](CO)C(=O)N[C@@H]([C@H](C)CC(=O)O)C(=O)N[C@@H](CC(=O)c2ccccc2N)C(=O)O[C@@H]1C
- log10CFU/g (Staphylococcus aureus [1]): 0
- log10CFU/g (Staphylococcus aureus [2]): 2.1
- AUC [3]: 632 µg·h/mL
- log10CFU/g (Staphylococcus aureus [4]): 1
- log10CFU/g (Staphylococcus aureus [5]): 2.3
- Cmax [6]: 149 µg/mL
- AUC at 96 h [7]: 965 µg·h/mL
- log10CFU/g (Staphylococcus aureus [8]): 2.3
- log10CFU/g (Staphylococcus aureus [9]): 1.7
- AUC [10]: 1040 µg·h/mL
- log10CFU/g (Staphylococcus aureus [11]): 4.4
- MIC (Staphylococcus aureus [12]): 0.5 µg/mL (≈ 0.309 µM)
- log10CFU/g (Staphylococcus aureus [13]): 0
- log10CFU/g (Staphylococcus aureus [14]): 1.7
- log10CFU/g (Staphylococcus aureus [15]): 5.3
- log10CFU/g (Staphylococcus aureus [16]): 0
- log10CFU/g (Staphylococcus aureus [17]): 3.2
- MIC (Staphylococcus aureus [18]): 0.5 µg/mL (≈ 0.309 µM)
- log10CFU/g (Staphylococcus aureus [19]): 2.3
- log10CFU/g (Staphylococcus aureus [20]): 0
- log10CFU/g (Staphylococcus aureus [21]): 6.3
- log10CFU/g (Staphylococcus aureus [22]): 0
- half-life [23]: 5 h
- MIC (Staphylococcus aureus [24]): 2 µg/mL (≈ 1.23 µM)
- AUC at 96 h [25]: 719 µg·h/mL
- log10CFU/g (Staphylococcus aureus [26]): 0
- log10CFU/g (Staphylococcus aureus [27]): 0
- log10CFU/g (Staphylococcus aureus [28]): 2.5
